Measurements: ChEMBL document CHEMBL1764975, “A new DNA gyrase inhibitor subclass of the cyclothialidine family based on a bicyclic dilactam-lactone scaffold. Synthesis and antibacterial properties” (J Med Chem, 2011)
In brackets after ≈: the same amount, converted by molar mass.

How the values were obtained:
[1] = system: Escherichia coli; test: Inhibition of Escherichia coli DNA gyrase A2B2 complex after 30 mins by supercoiling assay
[2] = system: Staphylococcus aureus; test: Antimicrobial activity against Staphylococcus aureus Smith infected in iv dosed septicaemia Swiss albino mouse model after 4 days; format: functional; conditions: 96 h
Procedure, shortened: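 Septicaemia model in mice infected with S. aureus Smith, compound given iv. In experiments with 0-1 survivors among 5-10 control mice, ED₅₀ (mg/kg) taken as lowest dose giving 3-5 survivors out of 5 infected mice.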

[3] = system: Staphylococcus aureus; test: (§1) Antimicrobial activity against Staphylococcus aureus Smith after 18 hrs by agar dilution method; format: functional
Procedure, shortened: (§2)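 Agar dilution on Mueller-Hinton medium, inoculum 10⁴ CFU/spot; MIC is the minimum inhibitory concentration against the named strain.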

[4] = system: Enterococcus faecalis; test: Antimicrobial activity against multidrug-resistant Enterococcus faecalis after 18 hrs by agar dilution method; format: functional
Procedure, shortened: (§3)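 Agar dilution on Mueller-Hinton agar, inoculum 10⁴ CFU/spot, against panels of multiresistant clinical strains (S. aureus 11, E. faecalis 16, E. faecium 23). MIC_50/90 in μg/mL taken as the minimum concentration inhibiting at least 50% or 90% of the strains tested.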

[5] = system: Stenotrophomonas maltophilia; test: Antimicrobial activity against Xanthomonas maltophilia IAC 739 after 18 hrs by agar dilution method; format: functional; conditions: IAC 739, 18 h; procedure, shortened: as §2
[6] = system: Streptococcus pyogenes; test: Antimicrobial activity against Streptococcus pyogenes b15 after 18 hrs by agar dilution method; format: functional; conditions: b15, 18 h; procedure, shortened: as §2
[7] = system: Enterococcus faecium; test: Antimicrobial activity against multidrug-resistant Enterococcus faecium after 18 hrs by agar dilution method; format: functional; procedure, shortened: as §3
[8] = system: Escherichia coli; test: Antimicrobial activity against Escherichia coli 25922 after 18 hrs by agar dilution method; format: functional; conditions: Escherichia coli, 25922, 18 h; procedure, shortened: as §2
[9] = system: Staphylococcus aureus; test: Antimicrobial activity against multidrug-resistant Staphylococcus aureus after 18 hrs by agar dilution method; format: functional; procedure, shortened: as §3
[10] = system: Staphylococcus aureus; test: Antimicrobial activity against Staphylococcus aureus ATCC 25923 after 18 hrs by agar dilution method; format: functional; conditions: ATCC 25923, 18 h; procedure, shortened: as §2
[11] = Octanol-water partition coefficient, log D of the compound at pH 7.4 by shake-flask method; format: physicochemical
Procedure, shortened: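 Octanol/water partition measured by shake-flask at pH 7.4.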

[12] = system: Enterococcus faecalis; test: Antimicrobial activity against Enterococcus faecalis 6 after 18 hrs by agar dilution method; conditions: Enterococcus faecalis, 6, 18 h
[13] = system: Staphylococcus epidermidis; test: Antimicrobial activity against Staphylococcus epidermidis 16/2 after 18 hrs by agar dilution method; format: functional; conditions: 16/2, 18 h; procedure, shortened: as §2
[14] = system: Staphylococcus aureus; test: as §1; format: functional; procedure, shortened: as §2; remark: listed apart in the source

| SMILES | MNEC [1] [µg/mL] | MIC [3] [µg/mL] | ED50 [2] [mg/kg] | also measured |
| --- | --- | --- | --- | --- |
| COc1cc(O)c2c(c1Br)C(=O)O[C@H](c1ccccc1)C(=O)NCC(=S)N[C@H](c1nc(C)no1)CSC2 | 1 | 0.5 (≈ 0.823 µM) | > 25 | – |
| COC(=O)[C@@H]1CSCc2c(O)cc(OC)c(C)c2C(=O)OCCCC/C(S)=N/1 | 0.01 | – | – | – |
| CN[C@H](CC(C)C)C(=O)N[C@H]1C(=O)N[C@@H](CC(N)=O)C(=O)N[C@H]2C(=O)N[C@H]3C(=O)N[C@H](C(=O)N[C@H](C(=O)O)c4cc(O)cc(O)c4-c4cc3ccc4O)[C@H](O)c3ccc(c(Cl)c3)Oc3cc2cc(c3O[C@@H]2O[C@H](CO)[C@@H](O)[C@H](O)[C@H]2O[C@H]2C[C@](C)(N)[C@H](O)[C@H](C)O2)Oc2ccc(cc2Cl)[C@H]1O [VANCOMYCIN] | – | – | 1.5 | MIC50 [4]: 2 µg/mL (≈ 1.38 µM); MIC90 [4]: 256 µg/mL (≈ 177 µM); MIC [5]: > 64 µg/mL; MIC [6]: 1 µg/mL (≈ 0.69 µM); MIC50 [7]: 256 µg/mL (≈ 177 µM); MIC90 [7]: > 256 µg/mL; MIC [8]: > 64 µg/mL; MIC50 [9]: 2 µg/mL (≈ 1.38 µM); MIC90 [9]: 4 µg/mL (≈ 2.76 µM) |
| COc1cc(O)c2c(c1Br)C(=O)OCC(=O)NCC(=O)N[C@H](c1nc(C3CC3)no1)CSC2 | 0.02 | 2 (≈ 3.69 µM) | 6 | – |
| COc1cc(O)c2c(c1Br)C(=O)OCC(=O)N(C)CC(=O)N[C@H](c1nc(C)no1)CSC2 | 0.05 | 2 (≈ 3.78 µM) | > 12.5 | – |
| COc1cc(O)c2c(c1Br)C(=O)O[C@H](C)C(=O)NCC(=S)N[C@H](c1nc(C)no1)CSC2 | 0.2 | 0.5 (≈ 0.917 µM) | > 12.5 | – |
| COC(=O)[C@@H]1CSCc2c(O)cc(OC)c(C)c2C(=O)OCCOCC(=S)N1 | 0.1 | 2.37 (≈ 5.52 µM) | – | – |
| COc1cc(O)c2c(c1Br)C(=O)OCCN(C(=O)C(C)(C)C)CC(=O)N[C@H](c1nc(C)no1)CSC2 | 0.05 | 0.5 (≈ 0.854 µM) | > 12 | – |
| C[C@@H](O)[C@H]1C(=O)N2C(C(=O)O)=C(SCCNC=N)C[C@H]12 [IMIPENEM ANHYDROUS] | – | – | – | MIC50 [4]: 2 µg/mL (≈ 6.68 µM); MIC90 [4]: 2 µg/mL (≈ 6.68 µM); MIC50 [7]: 64 µg/mL (≈ 214 µM); MIC90 [7]: > 64 µg/mL; MIC50 [9]: 32 µg/mL (≈ 107 µM); MIC90 [9]: 64 µg/mL (≈ 214 µM) |

More lines, main results first:

| MNEC [1] [µg/mL] | MIC [3] [µg/mL] | SMILES | ED50 [2] [mg/kg] | also measured |
| --- | --- | --- | --- | --- |
| 0.005 | 0.25 (≈ 0.548 µM) | COc1cc(O)c2c(c1Cl)C(=O)OCCCCC(=O)N[C@H](c1nc(C)no1)CSC2 | > 25 | – |
| 0.1 | 8 (≈ 14 µM) | COc1cc(O)c2c(c1Br)C(=O)OCCN(C(=O)C1CC1)CC(=O)N[C@H](c1nc(C)no1)CSC2 | – | – |
| 0.005 | 2 (≈ 4.29 µM) | COc1cc(O)c2c(c1C)C(=O)OCC(=S)NCC(=O)N[C@H](c1nc(C)no1)CSC2 | > 25 | – |
| 0.002 | 0.25 (≈ 0.53 µM) | COc1cc(O)c2c(c1Cl)C(=O)OCCCCC(=S)N[C@H](c1nc(C)no1)CSC2 | – | – |
| 0.05 | 0.5 (≈ 0.917 µM) | COc1cc(O)c2c(c1Br)C(=O)OCC(=O)N(C)CC(=S)N[C@H](c1nc(C)no1)CSC2 | – | – |
| 0.01 | 1 | COc1cc(O)c2c(c1Br)C(=O)OCCNCC(=O)N[C@H](c1nc(C)no1)CSC2.Cl | 25 | – |
| 0.001 | 0.25 (≈ 0.535 µM) | COc1cc(O)c2c(c1C)C(=O)OCCCCC(=S)N[C@H](c1nc(CO)no1)CSC2 | 25 | – |
| 0.2 | 1 (≈ 1.83 µM) | COc1cc(O)c2c(c1Br)C(=O)OCC(=S)NCC(=S)N[C@H](c1nc(C)no1)CSC2 | – | – |
| 0.002 | 0.12 | COc1cc(O)c2c(c1Cl)C(=O)OCCCCC(=S)N[C@H](c1nc(CN)no1)CSC2.Cl | 6 | MIC [10]: 0.5 µg/mL; logD [11]: 1.89; MIC [12]: < 0.12 µg/mL; MIC [5]: 4 µg/mL; MIC [6]: 0.25 µg/mL; MIC [13]: < 0.12 µg/mL; MIC [14]: 0.12 µg/mL; MIC [8]: 64 µg/mL |
| 0.002 | 0.5 (≈ 1.04 µM) | COc1cc(O)c2c(c1C)C(=O)OC[C@H](CO)CCC(=S)N[C@H](c1nc(C)no1)CSC2 | 12.5 | – |
| 0.1 | 64 (≈ 110 µM) | COc1cc(O)c2c(c1Br)C(=O)OCCN(S(C)(=O)=O)CC(=O)N[C@H](c1nc(C)no1)CSC2 | – | – |
| 0.05 | 8 (≈ 14.7 µM) | COCc1noc([C@@H]2CSCc3c(O)cc(OC)c(Br)c3C(=O)OCC(=O)NCC(=O)N2)n1 | – | – |
| 0.002 | 0.5 (≈ 1.04 µM) | COc1cc(O)c2c(c1C)C(=O)OCC(=S)NCC(=S)N[C@H](c1nc(C)no1)CSC2 | – | – |
| 0.02 | 0.5 | COc1cc(O)c2c(c1Br)C(=O)OCC(=O)NCC(=S)N[C@H](c1nc(CNC(C)C)no1)CSC2.Cl | 12 | MIC [10]: 1 µg/mL; MIC [12]: 0.25 µg/mL; MIC [5]: 16 µg/mL; MIC [6]: 0.25 µg/mL; MIC [13]: < 0.12 µg/mL; MIC [14]: 0.5 µg/mL; MIC [8]: > 64 µg/mL |
